The values below come from publication PMC4596243 (Cancer chemotherapy and pharmacology, 2013).

The structures appear in SMILES notation. Values joined by “and” are separate entries in the source; they are usually repeats but may differ in a detail not shown here. Equal values may be shown once. Read-outs that look alike come from different tables or passages of the source.

Series [1] is classed as in vivo, rat. The following applies: for AUC(0-inf): AUC0–∞.
For series [2] the following is noted: TMZ administered with TNP-470; murine glioma model; cited from earlier work.
The next series deals with recurrent GBM. The following applies: cited from earlier work.
The test system of the next series is U87 glioma. Kind of series: In vivo susceptibility-contrast MRI of tumor vasculature after cediranib. The following applies: cediranib once daily. Further details: species or system mice. A digest of the protocol:
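Mice bearing brain U87 tumours imaged at 9.4T on day 12 (2 control, 2 given test compound once daily until sacrifice) or day 21 (3 control, 1 treated). Multi-echo gradient-echo (TR 400 ms) and spin-echo (TR 2000 ms), 16 coronal 1-mm slices, 0.1 mm in-plane, before/after i.v. Feridex 25 mg Fe/kg. Vessel size from (ΔR2*/ΔR2)^3/2; manual tumour ROIs versus mirrored contralateral ROIs, histograms compared.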

[3] abbreviates: corrected for recovery, post-cediranib, individual animal.
Where [4] appears, read: corrected for recovery, pre-cediranib, individual animal.
Where [5] appears, read: post- vs pre-cediranib, tumor ECF, not statistically significant.

For `Cn1nnc2c(C(N)=O)ncn2c1=O` [TMZ, temozolomide], the “AUC0–∞” value was 3120 ng·h/mL and 4520 ng·h/mL and 3870 ng·h/mL and 3100 ng·h/mL in series [1] (setting [3]); 1730 ng·h/mL and 2380 ng·h/mL and 600 ng·h/mL and 2480 ng·h/mL and 1500 ng·h/mL and 1970 ng·h/mL and 2090 ng·h/mL in series [1] (setting [4]). Also, the Cmax (in general, the highest concentration seen after dosing) in series [1] (setting [3]) was 1610 ng/mL and 650 ng/mL and 310 ng/mL and 1290 ng/mL and 640 ng/mL and 690 ng/mL; in series [1] (setting [4]), 460 ng/mL and 620 ng/mL and 190 ng/mL and 710 ng/mL and 690 ng/mL and 900 ng/mL and 530 ng/mL; in series [1] (male, athymic, rat, tumor ECF (brain microdialysate), po, 50 mg/kg, Cmax, corrected for recovery, post-cediranib, mean ± S.D.) it was 830 ± 450 ng/mL; in series [1] (male, athymic, rat, tumor ECF (brain microdialysate), po, 50 mg/kg, Cmax, corrected for recovery, pre-cediranib, mean ± S.D.), 590 ± 220 ng/mL; in series [1] (raw data, pre-cediranib, TMZ 50 mg/kg oral, tumor ECF, individual animal), 510 ng/mL and 540 ng/mL and 380 ng/mL and 400 ng/mL and 470 ng/mL and 100 ng/mL. The T1/2 in series [1] (setting [3]) is 1.5 h and 1.7 h and 3.4 h. Also, the AUC(0-inf) (usually total exposure, with the tail of the curve extrapolated) in series [1] (male, athymic, rat, tumor ECF (brain microdialysate), po, 50 mg/kg, corrected for recovery, post-cediranib, mean ± S.D.) was 3720 ± 610 ng·h/mL; in series [1] (male, athymic, rat, tumor ECF (brain microdialysate), po, 50 mg/kg, corrected for recovery, pre-cediranib, mean ± S.D.), 1820 ± 640 ng·h/mL; in series [1] (male, athymic, rat, tumor ECF (brain microdialysate), po, 50 mg/kg, raw data, post-cediranib, mean ± S.D.), 2840 ± 400 ng·h/mL; in series [1] (male, athymic, rat, tumor ECF (brain microdialysate), po, 50 mg/kg, raw data, pre-cediranib, mean ± S.D.) it was 1310 ± 510 ng·h/mL. Besides, the half-life is 2 ± 0.9 h in series [1] (male, athymic, rat, tumor ECF (brain microdialysate), po, 50 mg/kg, T1/2, corrected for recovery, post-cediranib, mean ± S.D.); 1.7 ± 0.3 h in series [1] (male, athymic, rat, tumor ECF (brain microdialysate), po, 50 mg/kg, T1/2, corrected for recovery, pre-cediranib, mean ± S.D.); 2 ± 0.9 h in series [1] (male, athymic, rat, tumor ECF (brain microdialysate), po, 50 mg/kg, T1/2, raw data, post-cediranib, mean ± S.D.); 1.7 ± 0.3 h in series [1] (male, athymic, rat, tumor ECF (brain microdialysate), po, 50 mg/kg, T1/2, raw data, pre-cediranib, mean ± S.D.). The “increase in ECF-TMZ AUC0-∞ after cediranib administration” value in series [1] (setting [5]) is 2.0 fold and 2 fold. Besides, the “increase in ECF-TMZ Cmax after cediranib administration” value in series [1] (setting [5]) worked out at 1.4 fold.

For `CO[C@@H]1[C@H](OC(=O)NC(=O)CCl)CC[C@]2(CO2)[C@H]1[C@@]1(C)O[C@@H]1CC=C(C)C` [TNP-470], in series [2], the “reduction of TMZ in tumor concentrations” value was 50%.

Take `COc1cc2c(Oc3ccc4[nH]c(C)cc4c3F)ncnc2cc1OCCCN1CCCC1` [cediranib]: the “progression-free survival (PFS)” value with recurrent GBM (cediranib monotherapy, recurrent GBM patients) is “increased progression-free survival”. In the series with recurrent GBM (once daily cediranib, patients with recurrent GBM, starting as early as one day after the treatment), the “duration of tumor vessel normalization” value is listed as “at least 28 days”. Moreover, the “average vessel size (ΔR2*/ΔR2)^3/2 in treated tumor” value in the series with U87 glioma (D12) is on record as “lower compared to the contralateral ROI”. Besides, the “effect on vessel size in treated tumor” value in the series on U87 glioma (D21) is “not apparent”.
